Results published in ChEMBL document CHEMBL3877261, “New azepino[4,3-b]indole derivatives as nanomolar selective inhibitors of human butyrylcholinesterase showing protective effects against NMDA-induced neurotoxicity” (Eur J Med Chem, 2017).
The source made the active and inactive calls. The rule behind the calls is not given here.

Tests used:
[1] = biological target: Cholinesterase (Equus caballus) (UniProt P81908); assay: Inhibition of horse serum BChE at 10 uM pretreated for 20 mins followed by butyrylthiocholine iodide substrate addition measured for 5 mins by Ellman's method relative to control
How it was run: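 Ellman colorimetric assay. BChE (0.9 U/mL stock in 0.1 M PB pH 8.0) with DTNB (3.3 mM stock in pH 7.0 PB plus NaHCO₃) and inhibitor (1×10^-4 to 1×10^-9 M, five to seven concentrations; or single 10 µM point) preincubated 20 min at 25 °C. Butyrylthiocholine iodide (0.05 mM stock) then added and absorbance read at 412 nm for 5.0 min. IC50 from nonlinear regression of log response curves, mean of ≥3 independent runs.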

Cholinesterase [2] = biological target: T1, Cholinesterase (Equus caballus, UniProt P81908); assay: Stability assessed as horse serum BChE mediated compound hydrolysis at 300 x 10^-7M at pH 8 measured every 5 mins for 1 hr by UV-Vis spectra analysis; assay type: ADME; conditions: buffer, pH 8, 1 h, 30 µM
[3] = Neuroprotective activity against NMDA-induced toxicity in human SH-SY5Y cells assessed as cell viability at 0.5 uM incubated for 48 hrs by MTT assay relative to control; assay type: functional; conditions: read-out: Activity
How it was run: (§1)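 SH-SY5Y in DMEM with 2% FBS, seeded ~5,000 cells/well and grown 1 day. Co-exposed 48 h at 37 °C to NMDA (250 µM final) plus test compound. MTT (0.5% w/v) added for 4 h, formazan dissolved in DMSO/ethanol 1:1, absorbance read. Triplicates as % of untreated control, mean ± SEM; one-way ANOVA with Dunnett's test.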

Cholinesterase [4] = biological target: Cholinesterase (Homo sapiens, UniProt P06276); assay: Inhibition of human BChE pretreated for 20 mins followed by butyrylthiocholine iodide substrate addition measured for 5 mins by Ellman's method
How it was run: (§2)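 Ellman colorimetric assay with DTNB (3.3 mM stock, pH 7.0 PB). Test compound (five to seven concentrations, 1×10^-4 to 1×10^-9 M; or single 10 µM point) preincubated with enzyme 20 min at 25 °C in 0.1 M PB pH 8.0. Rate followed at 412 nm for 5.0 min after adding thiocholine substrate (0.05 mM). IC50 by nonlinear regression, mean of ≥3 independent determinations.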

Cholinesterase [5] = biological target: T1, Cholinesterase; assay: Competitive inhibition of horse serum BChE in presence of varying levels of butyrylthiocholine iodide substrate by Lineweaver-burk plot method
How it was run: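 Lineweaver-Burk fit (1/v vs 1/[S]) using fixed enzyme at 0.09 U×mL^-1, substrate varied 25−250 µM, run without inhibitor and with inhibitor at four concentrations spanning 0.5-5.0 nM.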

Cholinesterase [6] = biological target: T1, Cholinesterase; assay: Inhibition of horse serum BChE pretreated for 20 mins followed by butyrylthiocholine iodide substrate addition measured for 5 mins by Ellman's method
Acetylcholinesterase [7] = biological target: T2, Acetylcholinesterase (Homo sapiens, UniProt P22303); assay: Inhibition of human AChE at 10 uM pretreated for 20 mins followed by acetylthiocholine iodide substrate addition measured for 5 mins by Ellman's method relative to control; how it was run: as §2
[8] = Neurotoxicity against human U87 cells assessed as growth inhibition measured after 48 hrs by MTT assay; assay type: toxicity, cell-based, U-87MG ATCC
How it was run: (§3)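 Cells kept in DMEM with 10% FBS, 2 mM L-glutamine, penicillin/streptomycin, 37 °C, 5% CO₂. Seeded ~5,000 cells/well, 1 day, then exposed to compound at 0.1-500 µM for 48 h. MTT 0.5% (w/v) added for 4 h, formazan dissolved in DMSO/ethanol 1:1, absorbance read. Triplicates, as % of untreated control. GI50 from concentration-response curves.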

[9] = Neurotoxicity against human SH-SY5Y cells assessed as growth inhibition measured after 48 hrs by MTT assay; assay type: toxicity, cell-based; conditions: for GI50 at 48 h: SH-SY5Y cells; for growth inhibition (GI): sh-sy5y, 48 h
How it was run: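 SH-SY5Y grown in DMEM/10% FBS, then treated in reduced-serum (2% FBS) medium. Compounds from 20 mM DMSO stock, tested at 0.1-1000 µM for 48 h after 1-day attachment at ~5,000 cells/well. MTT 4 h, DMSO/ethanol solubilization, absorbance. Triplicate wells, % of untreated control. GI50 from dose-response.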

[10] = Cytotoxicity against human MCF7 cells assessed as growth inhibition measured after 48 hrs by MTT assay; assay type: toxicity, cell-based; how it was run: as §3
[11] = Hepatotoxicity against human HepG2 cells assessed as growth inhibition measured after 48 hrs by MTT assay; assay type: toxicity, cell-based; how it was run: as §3
[12] = Neuroprotective activity against NMDA-induced toxicity in human SH-SY5Y cells assessed as cell viability at 5 uM incubated for 48 hrs by MTT assay relative to control; assay type: functional; conditions: read-out: Activity; how it was run: as §1
Acetylcholinesterase [13] = biological target: T2, Acetylcholinesterase; assay: Inhibition of human AChE pretreated for 20 mins followed by acetylthiocholine iodide substrate addition measured for 5 mins by Ellman's method; how it was run: as §2
Acetylcholinesterase [14] = biological target: Acetylcholinesterase (Electrophorus electricus, UniProt O42275); assay: Inhibition of electric eel AChE pretreated for 20 mins followed by acetylthiocholine iodide substrate addition measured for 5 mins by Ellman's method
SH-SY5Y = assay: Neuroprotective activity against NMDA-induced toxicity in human SH-SY5Y cells assessed as increase in cell viability at 0.5 uM incubated for 48 hrs by MTT assay; assay type: functional, cell-based
How it was run: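 SH-SY5Y at ~5,000 cells/well in reduced-serum (2% FBS) medium co-exposed 48 h at 37 °C to NMDA (250 µM final) and compound. Viability by MTT, as % of NMDA-untreated cells. Mean ± SEM; one-way ANOVA with Dunnett's test, P < 0.05 significant.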

Cholinesterase [15] = biological target: T1, Cholinesterase; assay: Stability assessed as horse serum BChE mediated compound hydrolysis at 300 x 10^-6M at pH 8 measured every 5 mins for 1 hr by UV-Vis spectra analysis; assay type: ADME; conditions: buffer, pH 8, 1 h, 300 µM

T2 sequence (P22303 whole entry): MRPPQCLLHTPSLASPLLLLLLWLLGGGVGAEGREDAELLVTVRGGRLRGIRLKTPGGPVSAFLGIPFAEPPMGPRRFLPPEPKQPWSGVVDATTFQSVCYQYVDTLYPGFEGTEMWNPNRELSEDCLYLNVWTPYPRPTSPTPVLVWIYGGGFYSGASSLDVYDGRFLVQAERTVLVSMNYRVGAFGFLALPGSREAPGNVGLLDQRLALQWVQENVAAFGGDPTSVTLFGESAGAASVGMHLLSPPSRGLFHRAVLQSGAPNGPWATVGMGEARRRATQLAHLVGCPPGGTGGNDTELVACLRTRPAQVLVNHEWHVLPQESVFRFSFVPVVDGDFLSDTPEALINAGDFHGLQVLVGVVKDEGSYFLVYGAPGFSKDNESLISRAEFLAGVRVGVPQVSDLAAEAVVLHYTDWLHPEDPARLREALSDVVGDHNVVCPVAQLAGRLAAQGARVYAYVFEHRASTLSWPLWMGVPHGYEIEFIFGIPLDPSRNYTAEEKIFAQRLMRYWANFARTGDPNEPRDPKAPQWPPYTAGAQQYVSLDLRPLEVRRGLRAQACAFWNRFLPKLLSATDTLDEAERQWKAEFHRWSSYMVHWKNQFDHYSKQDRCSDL
Chain of Cholinesterase (Equus caballus) (P81908 whole entry): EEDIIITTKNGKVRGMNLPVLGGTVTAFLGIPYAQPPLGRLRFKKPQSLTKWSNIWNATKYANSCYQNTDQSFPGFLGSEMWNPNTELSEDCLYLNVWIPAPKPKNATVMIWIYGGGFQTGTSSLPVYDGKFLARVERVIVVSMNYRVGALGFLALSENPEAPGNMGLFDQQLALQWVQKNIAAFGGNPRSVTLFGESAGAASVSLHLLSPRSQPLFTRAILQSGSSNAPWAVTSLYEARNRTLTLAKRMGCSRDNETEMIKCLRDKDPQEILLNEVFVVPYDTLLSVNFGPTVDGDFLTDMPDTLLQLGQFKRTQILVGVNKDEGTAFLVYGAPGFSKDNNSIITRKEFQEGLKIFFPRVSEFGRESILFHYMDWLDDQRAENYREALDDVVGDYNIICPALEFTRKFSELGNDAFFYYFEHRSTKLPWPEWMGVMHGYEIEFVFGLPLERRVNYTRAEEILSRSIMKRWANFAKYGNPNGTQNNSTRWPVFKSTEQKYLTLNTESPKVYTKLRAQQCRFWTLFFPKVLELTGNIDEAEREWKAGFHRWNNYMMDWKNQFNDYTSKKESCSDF
T1 sequence (P81908 whole entry): as above
Chain of Acetylcholinesterase (Electrophorus electricus, UniProt O42275) (O42275 whole entry): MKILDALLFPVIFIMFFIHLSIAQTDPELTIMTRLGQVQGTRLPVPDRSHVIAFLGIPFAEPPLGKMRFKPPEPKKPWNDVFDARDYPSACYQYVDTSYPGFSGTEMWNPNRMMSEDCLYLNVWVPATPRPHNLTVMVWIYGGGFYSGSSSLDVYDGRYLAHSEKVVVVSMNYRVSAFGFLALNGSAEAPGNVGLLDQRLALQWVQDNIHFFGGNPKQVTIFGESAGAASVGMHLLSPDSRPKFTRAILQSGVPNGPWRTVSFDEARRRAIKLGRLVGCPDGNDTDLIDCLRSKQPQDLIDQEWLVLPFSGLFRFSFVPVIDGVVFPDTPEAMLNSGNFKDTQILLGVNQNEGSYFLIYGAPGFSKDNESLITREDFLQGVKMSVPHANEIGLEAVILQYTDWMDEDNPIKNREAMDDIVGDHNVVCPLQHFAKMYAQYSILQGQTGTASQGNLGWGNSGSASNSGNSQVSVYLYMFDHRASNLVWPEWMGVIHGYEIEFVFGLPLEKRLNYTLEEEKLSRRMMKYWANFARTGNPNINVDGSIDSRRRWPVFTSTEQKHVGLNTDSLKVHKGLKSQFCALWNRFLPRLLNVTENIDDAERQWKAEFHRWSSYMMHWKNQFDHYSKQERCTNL
Chain of Cholinesterase (Homo sapiens, UniProt P06276) (P06276 whole entry): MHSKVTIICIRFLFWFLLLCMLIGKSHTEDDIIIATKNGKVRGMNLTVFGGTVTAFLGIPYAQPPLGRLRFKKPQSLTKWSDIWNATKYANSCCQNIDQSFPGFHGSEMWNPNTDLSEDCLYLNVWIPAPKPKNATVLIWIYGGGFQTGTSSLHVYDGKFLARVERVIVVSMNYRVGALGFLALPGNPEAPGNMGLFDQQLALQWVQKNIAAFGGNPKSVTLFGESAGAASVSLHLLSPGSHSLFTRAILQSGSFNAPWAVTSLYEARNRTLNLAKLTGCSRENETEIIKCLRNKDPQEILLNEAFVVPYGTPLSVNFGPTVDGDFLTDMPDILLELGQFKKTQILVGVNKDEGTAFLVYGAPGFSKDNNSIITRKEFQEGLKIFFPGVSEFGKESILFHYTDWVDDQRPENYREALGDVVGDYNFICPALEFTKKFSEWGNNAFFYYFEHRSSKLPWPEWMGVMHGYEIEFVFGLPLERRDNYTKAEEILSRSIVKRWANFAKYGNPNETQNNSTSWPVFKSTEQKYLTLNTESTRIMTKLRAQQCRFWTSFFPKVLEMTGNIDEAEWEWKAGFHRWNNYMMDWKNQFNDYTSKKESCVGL

Structure (SMILES): O=C1CCCc2c(c3ccccc3n2CCc2ccccc2)N1
- inhibition [1]: 25%
- Stability (Cholinesterase [2]): Stable

Structure (SMILES): O=C1NCCCc2c1c1ccccc1n2CCc1cccc(F)c1
- viability at 0.5 µM [3]: 70%
- IC50 (Cholinesterase [4]): 0.0018 µM
- Ki (Cholinesterase [5]): 0.0007 µM
- IC50 (Cholinesterase [6]): 0.0015 µM
- inhibition (Acetylcholinesterase [7]): 6%
- GI50 at 48 h [8]: 162 µM
- GI50 at 48 h [9]: 2.61 µM
- growth inhibition (GI) [9]: Dose-dependent effect
- GI50 at 48 h [10]: 162 µM
- GI50 at 48 h [11]: 159 µM

Structure (SMILES): O=c1[nH]cc(F)c(=O)[nH]1 [FLUOROURACIL]
- GI50 at 48 h [8]: 13 µM
- GI50 at 48 h [10]: 4.5 µM
- GI50 at 48 h [11]: 7 µM

Structure (SMILES): O=C1NCCCc2c1c1cc(F)ccc1n2CCc1ccccc1
- IC50 (Cholinesterase [6]): 0.028 µM

Structure (SMILES): O=C1NCCCc2c1c1ccccc1n2CCc1ccc(F)cc1
- IC50 (Cholinesterase [4]): 5 µM
- IC50 (Cholinesterase [6]): 0.23 µM
- viability at 5 µM [12]: 76.6%
- GI50 at 48 h [8]: > 500 µM
- GI50 at 48 h [9]: 251 µM
- growth inhibition (GI) [9]: Dose-dependent effect
- GI50 at 48 h [10]: > 500 µM
- GI50 at 48 h [11]: 230 µM
- IC50 (Acetylcholinesterase [13]): 10 µM

Structure (SMILES): O=C1CCCc2c1c1ccccc1n2CCc1ccccc1
- IC50 (Cholinesterase [6]): 10 µM
- IC50 (Acetylcholinesterase [14]): 10 µM

Structure (SMILES): CC12CC3CC(C)(C1)CC(N)(C3)C2 [MEMANTINE]
- viability at 5 µM [12]: 68%
- GI50 at 48 h [9]: 145 µM
- growth inhibition (GI) [9]: Dose-dependent effect

Structure (SMILES): CCOC(=O)NCCCn1c2c(c3ccccc31)C(=O)NCCC2
- IC50 (Cholinesterase [6]): 15 µM
- IC50 (Acetylcholinesterase [14]): 110 µM

Structure (SMILES): Cc1ccc(CCn2c3c(c4ccccc42)C(=O)NCCC3)cc1
- IC50 (Cholinesterase [6]): 68.2 µM

Structure (SMILES): CN1CCCc2c(c3ccccc3n2CCc2ccccc2)C1=O
- inhibition [1]: 10%
- IC50 (Acetylcholinesterase [14]): 44.8 µM

Structure (SMILES): Cl.c1ccc(CCn2c3c(c4ccccc42)CNCCC3)cc1
- viability at 0.5 µM [3]: 76%
- IC50 (Cholinesterase [6]): 1.14 µM
- GI50 at 48 h [8]: 41 µM
- GI50 at 48 h [9]: 5.6 µM
- growth inhibition (GI) [9]: Dose-dependent effect
- GI50 at 48 h [10]: 28 µM
- GI50 at 48 h [11]: 25 µM

Structure (SMILES): O=C1NCCCc2c1c1ccccc1n2CCc1ccc(Cl)cc1
- IC50 (Cholinesterase [6]): 1.9 µM

Structure (SMILES): O=C1NCCCc2c1c1ccccc1n2CCc1ccccc1
- Activity (SH-SY5Y): Active
- IC50 (Cholinesterase [4]): 0.013 µM
- Stability (Cholinesterase [15]): Stable
- IC50 (Cholinesterase [6]): 0.024 µM
- IC50 (Acetylcholinesterase [14]): 20 µM
- viability at 5 µM [12]: 76.9%
- GI50 at 48 h [8]: 288 µM
- GI50 at 48 h [9]: 138 µM
- growth inhibition (GI) [9]: Dose-dependent effect
- GI50 at 48 h [10]: 170 µM
- GI50 at 48 h [11]: 120 µM
- IC50 (Acetylcholinesterase [13]): 12.6 µM

Structure (SMILES): O=C1NCCCc2c1c1ccccc1n2CCc1cccc(Cl)c1
- IC50 (Cholinesterase [6]): 0.065 µM

Structure (SMILES): CC(C)CCn1c2c(c3ccccc31)C(=O)NCCC2
- IC50 (Cholinesterase [6]): 22.3 µM
- IC50 (Acetylcholinesterase [14]): 100 µM

Structure (SMILES): CCOC(=O)CCCn1c2c(c3ccccc31)C(=O)NCCC2
- IC50 (Cholinesterase [6]): 25.7 µM
- IC50 (Acetylcholinesterase [14]): 60 µM

Structure (SMILES): O/N=C1\CCCc2c1c1ccccc1n2CCc1ccccc1
- inhibition [1]: 5%

Structure (SMILES): CC(=O)OCCCCn1c2c(c3ccccc31)C(=O)NCCC2
- IC50 (Cholinesterase [6]): 10.7 µM

Structure (SMILES): O=C1NCCCc2c1c1ccccc1n2CCCc1ccccc1
- inhibition [1]: 20%

Structure (SMILES): CCCNC(=O)c1cn(CCc2ccccc2)c2ccccc12
- IC50 (Cholinesterase [6]): 12.6 µM
- IC50 (Acetylcholinesterase [14]): 10.3 µM

Structure (SMILES): O=C1NCCCc2c1c1ccccc1n2Cc1ccccc1
- inhibition [1]: 25%
